From ChEMBL document CHEMBL1140467, “Small molecule ago-allosteric modulators of the human glucagon-like peptide-1 (hGLP-1) receptor” (Bioorg Med Chem Lett, 2007)
Activity calls are given as the source filed them. The rule behind the calls is not given here.

Assays:
[1] = target: T1, Glucagon-like peptide 1 receptor (Homo sapiens, UniProt P43220); experiment: Agonist activity at human GLP1 assessed as stimulation of cAMP; assay type: functional
Procedure, shortened: (§1)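 cAMP production was measured in a membrane-based assay at the human GLP-1 receptor. Potency is reported as EC50 and efficacy as Emax (%).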

[2] = target: T1, Glucagon-like peptide 1 receptor; experiment: Agonist activity at human GLP1 assessed as stimulation of cAMP relative to cAMP; assay type: functional; procedure, shortened: as §1
[3] = target: T1, Glucagon-like peptide 1 receptor; experiment: Effect on augmentation of [125]GLP1 binding to human GLP1; details: read-out: IC50 (the source's name)
Procedure, shortened: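 Test agents were incubated with human GLP-1 receptor and GLP-1, and the rise in GLP-1 binding was followed across agent concentrations. IC50 is the agent concentration giving 50% of its maximal augmentation of GLP-1 binding.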

Pancreas = experiment: Effect on release of insulin in perfused rat pancreas; assay type: functional, tissue-based
Mus musculus = species: Mus musculus; experiment: Effect on release of insulin in mouse islets; assay type: functional

T1 sequence (P43220 whole entry): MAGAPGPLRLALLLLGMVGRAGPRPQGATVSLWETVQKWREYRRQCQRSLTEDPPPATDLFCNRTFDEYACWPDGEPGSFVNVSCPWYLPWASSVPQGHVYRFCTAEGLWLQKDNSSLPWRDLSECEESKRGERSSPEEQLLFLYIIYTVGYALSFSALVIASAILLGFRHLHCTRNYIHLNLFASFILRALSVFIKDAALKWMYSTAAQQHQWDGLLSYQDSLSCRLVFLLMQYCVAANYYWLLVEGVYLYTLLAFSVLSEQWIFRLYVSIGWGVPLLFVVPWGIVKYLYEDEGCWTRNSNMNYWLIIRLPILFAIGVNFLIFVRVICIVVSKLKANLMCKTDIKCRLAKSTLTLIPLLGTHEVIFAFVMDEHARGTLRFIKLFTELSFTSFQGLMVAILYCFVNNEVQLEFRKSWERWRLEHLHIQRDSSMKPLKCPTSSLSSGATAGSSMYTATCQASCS

## CCC(C)Nc1nc2cc(Cl)c([N+](=O)[O-])cc2nc1S(C)(=O)=O (stereo unspecified)
[1]
  EC50: 4300 nM
[2]
  Emax: 44%

## CCCc1nc2cc(OC)c(OC)cc2nc1S(C)(=O)=O
[2]
  Emax: < 2%

## CC(C)Nc1nc2cc(Cl)c(Cl)cc2nc1S(C)(=O)=O
[3]
  EC50: 107 nM
[1]
  EC50: 214 nM
[2]
  Emax: 82%

## Cc1nnc([S+]([O-])c2nc3cc(Cl)c(Cl)cc3nc2C(C)C)s1 (stereo unspecified)
[1]
  EC50: 5100 nM
[2]
  Emax: 19%

## CS(=O)(=O)c1nc2cc(Cl)c(Cl)cc2nc1C(F)(F)F
[3]
  EC50: 91 nM
[1]
  EC50: 2600 nM
[2]
  Emax: 40%

## N#Cc1nc2cc(Cl)c(Cl)cc2nc1C(F)(F)F
[2]
  Emax: < 2%

## CC(C)(C)Nc1nc2cc(Cl)c(Cl)cc2nc1S(C)(=O)=O
[1]
  EC50: 155 nM
[2]
  Emax: 85%
Pancreas
  Activity: Active
Mus musculus
  Activity: Active

## CC(C)Nc1nc2c([N+](=O)[O-])c(Cl)c(Cl)cc2nc1S(C)(=O)=O
[1]
  EC50: 1500 nM
[2]
  Emax: 38%

## CC(C)c1nc2cc(Cl)c(Cl)cc2nc1O
[2]
  Emax: < 2%

## CC(C)Nc1nc2cc(Cl)c([N+](=O)[O-])c(C(F)(F)F)c2nc1S(C)(=O)=O
[1]
  EC50: 5000 nM
[2]
  Emax: 31%

## CC(C)C(=O)c1nc2cc(Cl)c(Cl)cc2nc1C(C)C
[3]
  EC50: > 10000 nM
[2]
  Emax: < 2%

## CC(C)n1c(S(C)(=O)=O)nc2cc(Cl)c(Cl)cc21
[1]
  Activity: inactive

## CC(C)c1nc2cc(Cl)c(Cl)cc2nc1S(C)(=O)=O
[3]
  EC50: 253 nM
[1]
  EC50: 5000 nM
[2]
  Emax: 35%

## CCNc1nc2cc(Cl)c(Cl)cc2nc1S(C)(=O)=O
[3]
  EC50: 109 nM
[1]
  EC50: 725 nM
[2]
  Emax: 46%

## CC(C)c1nc2cc(Cl)c(Cl)cc2nc1S(=O)(=O)CCC1OCCO1
[3]
  EC50: 551 nM
[1]
  EC50: 3000 nM
[2]
  Emax: 71%

## CCCc1nc2cc(C)c(C)cc2nc1S(C)(=O)=O
[2]
  Emax: < 2%

## CC(C)c1nc2cc(Cl)c(Cl)cc2nc1S(=O)(=O)Cc1ccc(S(=O)(=O)CC2CC2)cc1
[1]
  EC50: 3300 nM
[2]
  Emax: 64%

## CCN(CC)C(=O)c1nc2cc(Cl)c(Cl)cc2nc1C(C)C
[3]
  EC50: > 10000 nM
[2]
  Emax: < 2%

## O=S1(=O)CCCc2nc3cc(Cl)c(Cl)cc3nc21
[1]
  Activity: inactive

## CS(=O)(=O)c1nc2cc(Cl)c(Cl)cc2nc1N1CCC(=O)N1
[1]
  EC50: 14000 nM
[2]
  Emax: 38%

## CS(=O)(=O)c1nc2cc(Cl)c(Cl)cc2nc1N
[1]
  EC50: 6300 nM
[2]
  Emax: 24%

## CCOC(=O)c1nc2cc(Cl)c(Cl)cc2nc1S(C)(=O)=O
[3]
  EC50: 3100 nM
[1]
  EC50: > 10000 nM
[2]
  Emax: 24%

## CS(=O)(=O)c1nc2cc(Cl)c(Cl)cc2nc1N1CCCC1
[1]
  EC50: 2200 nM
[2]
  Emax: 72%

## CCC(C)Nc1nc2cc(Cl)c(Cl)cc2nc1S(C)(=O)=O (stereo unspecified)
[1]
  EC50: 175 nM
[2]
  Emax: 94%

## CC(C)c1nc2cc(Cl)c(Cl)cc2nc1S(=O)(=O)Cc1ccc(S(C)(=O)=O)cc1
[3]
  EC50: 459 nM
[1]
  EC50: 1200 nM
[2]
  Emax: 63%

## Nc1nc2cc(Cl)c(Cl)cc2nc1C(F)(F)F
[2]
  Emax: < 2%

## CC(C)(C)Nc1nc2c(Cl)cc(C(F)(F)F)cc2nc1S(C)(=O)=O
[1]
  EC50: 2200 nM
[2]
  Emax: 42%

## COC(=O)CCNS(=O)(=O)c1ccc(CS(=O)(=O)c2nc3cc(Cl)c(Cl)cc3nc2C(C)C)cc1
[1]
  EC50: 4900 nM
[2]
  Emax: 65%

## CCCc1nc2cc(Cl)c(Cl)cc2nc1S(C)(=O)=O
[3]
  EC50: 404 nM
[1]
  EC50: 1200 nM
[2]
  Emax: 68%

## CON(C)c1nc2cc(Cl)c(Cl)cc2nc1S(C)(=O)=O
[1]
  EC50: 2600 nM
[2]
  Emax: 52%

## CCOC(=O)c1nc2cc(Cl)c(Cl)cc2nc1C(F)(F)F
[2]
  Emax: < 2%

## CC(C)Sc1nc2cc(Cl)c(Cl)cc2nc1S(C)(=O)=O
[2]
  Emax: 46%

## CC(=O)NNc1nc2cc(Cl)c(Cl)cc2nc1S(C)(=O)=O
[1]
  EC50: 14000 nM
[2]
  Emax: 32%

## CS(=O)(=O)c1nc2cc(Cl)c(Cl)cc2nc1NC1CCCc2ccccc21 (stereo unspecified)
[1]
  EC50: 433 nM
[2]
  Emax: 69%

## CC(C)c1nc2cc(Cl)c(Cl)cc2nc1[S+](C)[O-] (stereo unspecified)
[3]
  EC50: 1100 nM
[1]
  EC50: 30000 nM
[2]
  Emax: 29%

## Cc1nnc(S(=O)(=O)c2nc3cc(Cl)c(Cl)cc3nc2C(C)C)s1
[1]
  EC50: 1000 nM
[2]
  Emax: 47%

## CS(=O)(=O)c1nc2cc(Cl)c(Cl)cc2nc1NC1CCS(=O)(=O)C1 (stereo unspecified)
[1]
  EC50: 1400 nM
[2]
  Emax: 43%

## CC(=O)NCCNc1nc2cc(Cl)c(Cl)cc2nc1S(C)(=O)=O
[1]
  EC50: 7100 nM
[2]
  Emax: 22%

## COC(=O)c1cc2cc(Cl)c(Cl)cc2nc1S(C)(=O)=O
[1]
  Activity: inactive

## CCOP(=O)(OCC)c1nc2cc(Cl)c(Cl)cc2nc1C(F)(F)F
[2]
  Emax: < 2%

## CC(C)N(C)c1nc2cc(Cl)c(Cl)cc2nc1S(C)(=O)=O
[3]
  EC50: 460 nM
[1]
  EC50: 1800 nM
[2]
  Emax: 75%

## CN(C)c1nc2cc(Cl)c(Cl)cc2nc1S(C)(=O)=O
[3]
  EC50: 530 nM
[1]
  EC50: 2200 nM
[2]
  Emax: 47%
